Measured values collected from several papers.

COc1ccc(F)cc1C(=O)NCc1ccc(-c2nn([C@@H](C)C(F)(F)F)c(N)c2C(N)=O)cc1  AUC(0-inf) (human, plasma; oral, 200 mg, single dose): 80.8 µg·h/mL
COc1ccc(-c2c(Nc3ccccn3)[nH]c3c(C4=CCCCC4)c(-c4ccccc4)nn3c2=O)cc1  AUC(0-t) (human, plasma; oral, 400 mg once daily, multiple doses, steady state, patients): 57.3 µg·h/mL
CC(C)n1c(C2CCNCC2)nc2c([N+](=O)[O-])c(Br)c(Br)cc21  AUC(0-t) (human, plasma; oral, 125 mg, patients): 1.76 µg·h/mL
NCc1cc2c(cc1F)C(=O)N(C1CCC(=O)NC1=O)C2 (centres unmarked)  Tmax (male cynomolgus monkey, plasma; oral, 0.3 mg/kg): 2 h
O=C(COc1ccc(Cl)cc1)NC12CC(c3nnc([C@H]4C[C@@H](OC(F)(F)F)C4)o3)(C1)C2  AUC (human, plasma; oral, 200 mg, multiple doses, once daily, steady state, healthy volunteers): 242 µM·h
CC(=O)N(C)[C@H]1CCN(C(=O)c2cnc3c(c2)C[C@](C)(c2ccc(F)cc2)N3)C1  AUC(0-t) (male human, plasma; oral, 15 mg, multiple doses, once daily, steady state): 1.97 µM·h
CC(C)[C@@H](CS(=O)(=O)C(C)C)N1C(=O)[C@@](C)(CC(=O)O)C[C@H](c2cccc(Cl)c2)[C@H]1c1ccc(Cl)cc1  unbound tissue/plasma ratio (FVB mouse, brain; oral, 20 mg/kg): 0.005
COc1ccc2c(c1)CN(C(=O)CCN1CCC(Cc3ccccc3)CC1)CC[S@@+]2[O-]  AUC(0-t) (male human, plasma; intravenous, 0.6 mg/kg, healthy volunteers): 3.18 µg·h/mL
